T cruzi growth-1 – blocks T. cruzi growth in NIH3T3 culture | T. cruzi beta-gal in NIH3T3, GalScreen luminescence, 90 h | inhibition, % at 8.34 µM | hit rate 5.9% among 77,000 | AID 624255;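 active = mean inhibition above about 93%, with at least 55% of replicates each passing it, limit read from the data, passing the limit was not always enough; inconclusive = only one of those two conditions holds; inactive = neither condition holds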
KDM4C inh – KDM4C (human) demethylase inhibition; hit rate 0.15% among 96,000; GST-KDM4C 2-372, H3K9me3 peptide, LANCE TR-FRET; inhibition, % at 12.5 µM; Q9H3R0;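 active = mean replicate inhibition above about 25%, with at least 55% of replicates also reaching it, limit read from the data, passing the limit was not always enough; inconclusive = only one of those two conditions met; inactive = neither condition met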
Target sequence (Q9H3R0 2-372 limits assumed): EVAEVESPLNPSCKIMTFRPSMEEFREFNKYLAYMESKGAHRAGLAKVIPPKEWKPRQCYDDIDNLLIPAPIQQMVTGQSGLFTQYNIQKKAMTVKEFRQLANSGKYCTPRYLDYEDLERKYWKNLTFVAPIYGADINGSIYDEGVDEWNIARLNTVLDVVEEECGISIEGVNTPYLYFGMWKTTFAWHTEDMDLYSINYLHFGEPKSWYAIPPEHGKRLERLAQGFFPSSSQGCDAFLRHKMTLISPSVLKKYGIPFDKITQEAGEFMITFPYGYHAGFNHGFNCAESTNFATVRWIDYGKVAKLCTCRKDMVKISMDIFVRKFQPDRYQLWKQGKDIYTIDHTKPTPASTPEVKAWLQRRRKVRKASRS
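Material: GST-tagged GASC-1 (JMJD2C) catalytic fragment, aa 2-372 / Quantity: enzyme final amount 10 nM / Medium: HEPES buffer, pH 7.5, plus ascorbate / Doses: one test concentration per compound / Incubation: 30 min reaction, 60 min detection, RT / Measured by: LANCE TR-FRET / Read-out: inhibition from TR-FRET ratio decrease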
IDH1 mut inh – blocks human IDH1 R132H reductase activity | O75874 | hit rate 0.18% among 70,000 | diaphorase/resazurin fluorescence, 60 min | inhibition, % at 10 µM | AID 624101; in the data active = inhibition above about 34%; inconclusive = no clear call, values can overlap the other calls; inactive = below about 11%;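 note: 0% = DMSO and 100% = no enzyme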
Pf Dd2 growth – P. falciparum Dd2 growth inhibition; activity change, % at 10 µM; hit rate 2.3% among 94,000; SYBR Green, 72 h; hits give low values; in the data active = activity change below about -80%; inconclusive = no clear call, values can overlap the other calls
T cruzi growth-2 – Trypanosoma cruzi proliferation inhibition. inhibition, % at 8.35 µM. shares compounds with T cruzi growth-1. T. cruzi beta-gal in NIH3T3, GalScreen luminescence, 90 h. hit rate 72% among 5,600;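 active = mean replicate inhibition above about 95% and at least 55% of replicates individually reaching it, limit read from the data; inconclusive = only one of the two criteria is met; inactive = neither criterion is met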
T cruzi growth-3 – Trypanosoma cruzi proliferation inhibition; shares compounds with T cruzi growth-1; T. cruzi beta-gal in NIH3T3, GalScreen luminescence, 90 h; inhibition, % at 2.09 µM; hit rate 21% among 5,600;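 active = mean inhibition above about 95%, with at least 55% of replicates also reaching it, limit read from the data; inconclusive = meets just one of the two conditions; inactive = meets neither condition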;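 note: plate controls were neutral control median for no effect and positive control median for full effect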
NIH3T3 tox – cytotoxicity in mouse NIH/3T3 fibroblasts. shares compounds with T cruzi growth-1. NIH/3T3 viability, CellTiter-Glo ATP luminescence, 90 h. cytotoxicity (signal decrease), % at 8.35 µM. hit rate 14% among 5,600;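 active = mean signal decrease across replicates above about 35% based on untreated-well scatter, with enough replicates individually passing, limit read from the data; inconclusive = no rule stated though some were filed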;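 note: 0% = median of neutral control wells and 100% = median of positive control wells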
NIH3T3 tox 2 – kills mouse NIH/3T3 fibroblasts; shares compounds with T cruzi growth-1; NIH/3T3 viability, CellTiter-Glo ATP luminescence, 90 h; inhibition, % at 24.9 µM; hit rate 56% among 5,600;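 active = mean loss of cell viability signal at or above a set limit, and enough replicates individually reaching it; inconclusive = meets only the mean limit or only the replicate share; inactive = meets neither condition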;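 note: 0% = median of neutral control wells and 100% = median of positive control wells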
Active calls of the source: *; u = inconclusive; x = no result given. Hits are enriched below; roughly 5.8% of the tested compounds scored in any of these assays.

SMILES	T cruzi growth-1	KDM4C inh	IDH1 mut inh	Pf Dd2 growth	T cruzi growth-2	T cruzi growth-3	NIH3T3 tox	NIH3T3 tox 2
CCC(=O)N1CCCCN2[C@H](CO)[C@@H](c3ccc(C#Cc4ccccc4F)cc3)[C@@H]2C1	u	-2	x	-13	101*	53	21	104*
Cc1cccc(-c2ccc([C@H]3[C@H]4CN(Cc5cncnc5)CCCCN4[C@H]3CO)cc2)c1	68	2	x	4	x	x	x	x
CCCN1[C@H](C(=O)N[C@@H](C)c2ccccc2)[C@@H](CO)[C@@H]2Cn3c(ccc(-c4cccc(F)c4)c3=O)[C@@H]21	108*	14	x	x	97*	63	3	68*
CCS(=O)(=O)N1CCCCN2[C@H](C1)[C@H](c1ccc(C#Cc3ccccn3)cc1)[C@@H]2CO	96*	0	x	-19	94	54	-2	1
COc1ccc2c3c(n(C)c2c1)[C@@H](CO)NCC31CN(Cc2ccccc2Cl)C1	x	2	x	-23	x	x	x	x
O=C(C1CCC1)N1CCCCN2[C@@H](CO)[C@H](c3ccc(C#CC4CCCC4)cc3)[C@@H]2C1	98*	x	x	-26	104*	92	40*	105*
CCn1c(SCC(=O)Nc2cc(C)ccc2OC)nnc1-c1ccc(Cl)cc1	x	x	0	x	x	x	x	x
C[C@H](CO)N1C[C@H](C)[C@@H](CN(C)C(=O)CN(C)C)Oc2cc(C#CCC3CCCC3)ccc2S1(=O)=O	122	2	2	-71	x	x	x	x
CCC(C)C(O)C(C)(O)/C=C/C1=CC2=C(Cl)C(=O)C(C)(O)C(OC(C)=O)C2CO1 (stereo not given)	x	x	3	x	x	x	x	x
O=C(c1ccc(F)cc1)N1CC[C@H]2[C@H](CO)Nc3ccc(C#Cc4ccccc4F)cc3[C@H]21	x	0	x	-69	x	x	x	x
CC(C)C#Cc1ccc2c(c1)O[C@H](CN(C)Cc1ccccn1)[C@@H](C)CN([C@@H](C)CO)S2(=O)=O	u	x	x	-60	107*	79	0	78*
C[C@H]1CN([C@@H](C)CO)S(=O)(=O)c2ccc(C#CCC3CCCC3)cc2O[C@H]1CN(C)C(=O)CN(C)C	107	-1	0	-69	x	x	x	x
C[C@@H]1CN([C@H](C)CO)C(=O)Cc2cc(NS(=O)(=O)c3ccc(Cl)cc3)ccc2O[C@H]1CN(C)Cc1ccc(Oc2ccccc2)cc1	47	-1	0	-5	x	x	x	x
O=C(Nc1ccccc1)N1CCCCN2[C@@H](CO)[C@H](c3ccc(C4=CCCCC4)cc3)[C@@H]2C1	u	0	x	-43	87	91	116*	105*
OC[C@@H]1[C@H](c2ccc(C#Cc3ccccc3F)cc2)[C@H]2CN(Cc3cncnc3)CCCCN12	118*	0	x	-76	103*	96*	44*	105*
C[C@@H]1CN([C@H](C)CO)C(=O)c2cc(NC(=O)Nc3ccc(F)cc3)ccc2O[C@@H](C)CCCCO[C@H]1CN(C)S(=O)(=O)c1cccs1	33	0	x	-72	x	x	x	x
COc1cccc(-c2ccc([C@@H]3[C@H](CO)N4CCCCN(C(=O)c5ccc6c(c5)OCO6)C[C@@H]34)cc2)c1	98*	-1	x	-36	107*	44	25	103*
Cc1ccc(S(=O)(=O)Nc2ccc3c(c2)C(=O)N([C@H](C)CO)C[C@@H](C)[C@H](CN(C)S(=O)(=O)c2ccc(Cl)cc2)OCCCC[C@H](C)O3)cc1	x	-2	-1	-69	x	x	x	x
C[C@H](CO)N1C[C@H](C)[C@H](CN(C)Cc2cncnc2)Oc2cc(-c3ccncc3)ccc2S1(=O)=O	u	-1	5	13	79	79	46*	49*
C[C@@H]1CCCCO[C@H](CN(C)S(=O)(=O)c2ccc(F)cc2)[C@H](C)CN([C@@H](C)CO)C(=O)c2cc(NC(=O)Nc3ccc(F)cc3)ccc2O1	u	-1	x	-69	100*	93	-7	-11
O=S(=O)(c1ccccc1)N1CCCCN2[C@H](C1)[C@@H](c1ccc(C#Cc3cccnc3)cc1)[C@@H]2CO	u	4	x	-1	u	46	0	24
O=C(O)COc1ccc(NC(=O)c2cccc(I)c2)cc1	x	x	0	x	x	x	x	x
C/C=C/c1ccc2c(c1)O[C@@H](CN(C)S(=O)(=O)c1ccccc1)[C@@H](C)CN([C@@H](C)CO)S2(=O)=O	65	-2	-23	-36	x	x	x	x
C[C@H](CO)N1C[C@H](C)[C@H](CN(C)Cc2ccc(Oc3ccccc3)cc2)Oc2c(NC(=O)c3ccc(-c4nccs4)cc3)cccc2C1=O	103*	-12	x	-61	110*	109*	24	25*
COC(Cc1nc2ccccc2s1)C(=O)O (stereo not given)	x	x	0	x	x	x	x	x
SMILES	T cruzi growth-1	KDM4C inh	IDH1 mut inh	Pf Dd2 growth	T cruzi growth-2	T cruzi growth-3	NIH3T3 tox	NIH3T3 tox 2
C[C@@H]1CN([C@H](C)CO)S(=O)(=O)c2ccc(-c3cccc(F)c3)cc2O[C@H]1CN(C)C(=O)Nc1cc(F)ccc1F	115*	-2	4	-43	96*	78	64*	81*
C[C@@H]1CCCCO[C@H](CN(C)S(=O)(=O)c2ccc(F)cc2)[C@@H](C)CN([C@@H](C)CO)C(=O)c2cc(NC(=O)Nc3ccc(F)cc3)ccc2O1	100*	0	-11	-66	108*	46	10	51*
CCc1ccc(-n2cc3c(c(C#N)c2=N)CC(C)(C)CC3=O)cc1	x	x	0	x	x	x	x	x
CC(C)CC#Cc1ccc2c(c1)O[C@H](CN(C)Cc1ccccc1)[C@H](C)CN([C@H](C)CO)S2(=O)=O	104*	1	0	-51	87	109*	16	105*
C[C@H]1CN([C@@H](C)CO)C(=O)Cc2cc(N(C)C)ccc2O[C@@H]1CN(C)Cc1ccc(Oc2ccccc2)cc1	115*	0	3	-10	104*	48	-10	77*
C[C@@H]1CN([C@H](C)CO)S(=O)(=O)c2ccc(-c3ccncc3)cc2O[C@@H]1CN(C)Cc1ccncc1	95	2	x	-4	x	x	x	x
Cc1cc(C(=O)Nc2cccc3c2O[C@H](CN(C)Cc2ccc(C(=O)Nc4ccccc4N)cc2)[C@@H](C)CN([C@@H](C)CO)C3=O)n(C)n1	106*	-3	x	-87*	106*	86	10	23
C[C@H](CO)N1C[C@H](C)[C@@H](CN(C)S(=O)(=O)c2cccs2)OCCCC[C@H](C)Oc2ccc(NC(=O)Nc3ccc(C(F)(F)F)cc3)cc2C1=O	97*	1	-1	-46	102*	117*	33	26*
